In ChEMBL document CHEMBL1166000, “Maximizing chemical diversity of fungal metabolites: biogenetically related Heptaketides of the endolichenic fungus Corynespora sp. (1)” (J Nat Prod, 2010) one finds inhibition data, which are given here for nine compounds.

The test system of assay [1] is PC-3M. As to the kind of experiment: Inhibition of cell proliferation in human PC3M cells at 5 uM after 40 hrs by MTT assay. The format is functional, cell-based. The essentials:
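Antiproliferative (cytotoxicity) screen by the MTT method, with each compound tested at a single concentration of 5 µM.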
(Tetrazolium assays rely on reduction of a dye to a coloured formazan, in cell work by metabolically active cells.)

Assay [2] has as its system PC-3M. The assay is described as follows: Inhibition of human PC3M cell migration at 5 uM by wound-healing assay. The format is functional, cell-based.

The source made the active and inactive calls. The rule behind the calls is not given here.

In the case of `COc1cc(OC)c2c(c1)C(=O)C1=C(CO[C@@](C)(O)C1)C2=O`, the inhibition result in assay [1] and in assay [2] was “inactive” each time.

`COc1cc(OC)c2c(c1)[C@H](O)C1C[C@](C)(O)OCC1C2=O` (stereo partly drawn): the inhibition result in assay [1] and in assay [2] was “inactive” in each case.

Turning to `COc1cc(OC)c2c(c1)C(=O)c1cc(C)ncc1C2=O`, the inhibition result in assay [1] and in assay [2] was “inactive” throughout.

As for `COc1cc(O)c2c(c1)[C@H](O)C1C[C@](C)(O)OCC1C2=O` (stereo partly drawn), the inhibition result in assay [1] and in assay [2] was “inactive” throughout.

As to `COc1cc(OC)c2c(c1O)C(=O)C1=C(CO[C@@](C)(O)C1)C2=O`, the inhibition entry in assay [1] and in assay [2] was “inactive” throughout.

For the compound `COc1cc(OC)c2c(c1O)C(=O)c1cc(C)ncc1C2=O`, the inhibition entry in assay [1] and in assay [2] was “inactive” throughout.

For `COc1cc2c(c(OC)c1O)C(=O)C1=C(C[C@](C)(O)OC1)C2=O`, the inhibition result in assay [1] and in assay [2] was “inactive” in each case.

Turning to `COc1cc(O)cc2c1C(=O)C1=C(C[C@](C)(O)OC1)C2=O`, the inhibition result in assay [1] and in assay [2] was “inactive” each time.

Turning to `COc1cc(OC)c2c(c1)C(=O)C1=C(C2=O)C(OC)OC(C)=C1` (stereo not drawn), the inhibition result in assay [1] and in assay [2] was “inactive” in each case.
